Assays:
Type in all cases: functional
NCI-H226 = test: Growth inhibition of human NCI-H226 cells assessed as cell growth at 10 uM incubated for 48 hrs by sulforhodamine B assay relative to control; details: NCI-H226, 48 h, read-out: Activity
Outline: (§1)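 Run in the standard NCI 60-cell-line screen. Cells were exposed to drug for two days, and the read-out was sulforhodamine B staining. Compound was tested at a single final concentration of 10 µM in every line, and results are reported as growth percent.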

[1] = Growth inhibition of human COLO205 cells assessed as cell growth at 10 uM incubated for 48 hrs by sulforhodamine B assay relative to control; details: COLO 205, 48 h, read-out: Activity; outline: as §1
[2] = Growth inhibition of human UACC257 cells assessed as cell growth at 10 uM incubated for 48 hrs by sulforhodamine B assay relative to control; details: UACC-257, 48 h, read-out: Activity
Outline: (§2)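 NCI 60-cell line standard protocol, one-dose screen: single final concentration 10 µM, 2-day drug exposure, sulforhodamine B (SRB) endpoint; read-out is growth percent relative to untreated control.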

[3] = Growth inhibition of human SF295 cells assessed as cell growth at 10 uM incubated for 48 hrs by sulforhodamine B assay relative to control; details: SF-295, 48 h, read-out: Activity; outline: as §1
ACHN = test: Growth inhibition of human ACHN cells assessed as cell growth at 10 uM incubated for 48 hrs by sulforhodamine B assay relative to control; details: read-out: Activity; outline: as §1
[4] = Growth inhibition of human RPMI8226 cells assessed as cell growth at 10 uM incubated for 48 hrs by sulforhodamine B assay relative to control; details: RPMI-8226, 48 h, read-out: Activity; outline: as §1
[5] = Growth inhibition of human SF539 cells assessed as cell growth at 10 uM incubated for 48 hrs by sulforhodamine B assay relative to control; details: SF-539, 48 h, read-out: Activity
Outline: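 Single-dose screen in the NCI 60-cell-line panel at one final concentration of 10 µM. Two-day drug exposure with a sulforhodamine B endpoint. Values are growth percent for each cell line.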

T47D = test: Growth inhibition of human T47D cells assessed as cell growth at 10 uM incubated for 48 hrs by sulforhodamine B assay relative to control; details: read-out: Activity; outline: as §2
[6] = Growth inhibition of human OVCAR8 cells assessed as cell growth at 10 uM incubated for 48 hrs by sulforhodamine B assay relative to control; details: OVCAR-8, 48 h, read-out: Activity; outline: as §1
[7] = Growth inhibition of human Hs 578T cells assessed as cell growth at 10 uM incubated for 48 hrs by sulforhodamine B assay relative to control; details: read-out: Activity
786-0 [8] = test: Growth inhibition of human 786-0 cells assessed as cell growth at 10 uM incubated for 48 hrs by sulforhodamine B assay relative to control; details: 786-0, 48 h, read-out: Activity; outline: as §1
[9] = Growth inhibition of human SKOV3 cells assessed as cell growth at 10 uM incubated for 48 hrs by sulforhodamine B assay relative to control; details: SK-OV-3, 48 h, read-out: Activity; outline: as §1
[10] = Growth inhibition of human HOP62 cells assessed as cell growth at 10 uM incubated for 48 hrs by sulforhodamine B assay relative to control; details: HOP-62, 48 h, read-out: Activity; outline: as §1
NCI-H460 = test: Growth inhibition of human NCI-H460 cells assessed as cell growth at 10 uM incubated for 48 hrs by sulforhodamine B assay relative to control; details: NCI-H460, 48 h, read-out: Activity; outline: as §1
[11] = Growth inhibition of human OVCAR5 cells incubated for 48 hrs by sulforhodamine B assay; details: OVCAR-5, 48 h
Outline: (§3)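 NCI 60-cell-line panel, standard protocol. Cells exposed to compound for two days, growth read by sulforhodamine B staining. Tested at five 10-fold dilutions, top concentration 100 µM, to give dose-response curves.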

786-0 [12] = test: Growth inhibition of human 786-0 cells incubated for 48 hrs by sulforhodamine B assay; details: 786-0, 48 h; outline: as §3
HT-29 = test: Growth inhibition of human HT-29 cells incubated for 48 hrs by sulforhodamine B assay; details: HT-29, 48 h; outline: as §3
[13] = Growth inhibition of human UACC62 cells incubated for 48 hrs by sulforhodamine B assay; details: UACC-62, 48 h
Outline: (§4)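 Tested in the standard NCI 60-cell-line protocol with two-day drug exposure and a sulforhodamine B endpoint. Compounds were first screened at a single final concentration of 10 µM, reported as growth percent. They were then run as five 10-fold dilutions starting from a high concentration of 100 µM to give dose-response curves.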

MDA-MB-231 = test: Growth inhibition of human MDA-MB-231 cells incubated for 48 hrs by sulforhodamine B assay; details: MDA-MB-231, 48 h; outline: as §3
[14] = Growth inhibition of human MOLT4 cells incubated for 48 hrs by sulforhodamine B assay; details: MOLT-4, 48 h; outline: as §3
A498 = test: Growth inhibition of human A498 cells incubated for 48 hrs by sulforhodamine B assay; details: A498, 48 h
NCI/ADR-RES = test: Growth inhibition of human NCI/ADR-RES cells incubated for 48 hrs by sulforhodamine B assay; outline: as §3
[15] = Growth inhibition of human UACC257 cells incubated for 48 hrs by sulforhodamine B assay; details: UACC-257, 48 h; outline: as §4
NCI-H322M = test: Growth inhibition of human NCI-H322M cells incubated for 48 hrs by sulforhodamine B assay; outline: as §3
[16] = Growth inhibition of human TK10 cells incubated for 48 hrs by sulforhodamine B assay; details: TK-10, 48 h; outline: as §4
SK-MEL-28 = test: Growth inhibition of human SK-MEL-28 cells incubated for 48 hrs by sulforhodamine B assay; details: SK-MEL-28, 48 h; outline: as §3
[17] = Growth inhibition of human SW620 cells incubated for 48 hrs by sulforhodamine B assay; details: SW-620, 48 h; outline: as §4
SK-MEL-2 = test: Growth inhibition of human SK-MEL-2 cells incubated for 48 hrs by sulforhodamine B assay; details: SK-MEL-2, 48 h; outline: as §3
SR = test: Growth inhibition of human SR cells incubated for 48 hrs by sulforhodamine B assay; outline: as §4
[18] = read-out: pLC50 (the source's name) (converted)

Compound `CC(C)[C@@]12C[C@@H](NC(=O)CF)[C@@](C)(O1)[C@@H]1CC[C@@H](C)[C@H]1[C@@H]2OC(=O)/C=C/c1ccccc1` has a growth at 10 µM (NCI-H226) of 84.5%, a growth at 10 µM [1] of 103% and a growth at 10 µM [2] of 105%. It also gave a growth at 10 µM [3] of 105%, a growth at 10 µM (ACHN) of 105% and a growth at 10 µM [4] of 94.3%. The growth at 10 µM [5] was 87.9%, the growth at 10 µM (T47D) was 78.4% and the growth at 10 µM [6] was 107%. For the same compound, the growth at 10 µM [7] was 92.6%, the growth at 10 µM (786-0 [8]) was 97.3% and the growth at 10 µM [9] was 91.3%. It also gave a growth at 10 µM [10] of 90.8% and a growth at 10 µM (NCI-H460) of 104%.
In the case of `CC(C)[C@@]12C[C@@H](NC(=O)CO)[C@@](C)(O1)[C@@H]1CC[C@@H](C)[C@H]1[C@@H]2OC(=O)/C=C/C1CCCCC1`, the growth at 10 µM (NCI-H226) is reported as 96.2%, the growth at 10 µM [1] is reported as 113% and the GI50 [11] is reported as > 44.7 µM. For the same compound, the LC50 [11] was > 44.7 µM, the TGI ([11]; read-out: pTGI (converted)) was > 44.7 µM and the growth at 10 µM [2] was 98.2%. For the same compound, the growth at 10 µM [3] was 86.3%, the growth at 10 µM (ACHN) was 99.9% and the GI50 (786-0 [12]) was > 44.7 µM. The LC50 (786-0 [12]) was > 44.7 µM, the TGI (786-0 [12]; read-out: pTGI (converted)) was > 44.7 µM and the GI50 (HT-29) was > 44.7 µM. For the same compound, the LC50 (HT-29) was > 44.7 µM, the TGI (HT-29; read-out: pTGI (converted)) was > 44.7 µM and the GI50 [13] was > 44.7 µM. For the same compound, the LC50 (lethal concentration, 50% net cell kill) [13] was > 44.7 µM, the TGI ([13]; read-out: pTGI (converted)) was > 44.7 µM and the GI50 (MDA-MB-231) was > 44.7 µM. The CC50 (MDA-MB-231; [18]) was > 44.7 µM, the TGI (MDA-MB-231; read-out: pTGI (converted)) was > 44.7 µM and the growth at 10 µM [4] was 134%. For the same compound, the GI50 [14] was > 44.7 µM, the LC50 [14] was > 44.7 µM and the TGI ([14]; read-out: pTGI (converted)) was > 44.7 µM. The LC50 (A498) was > 44.7 µM, the GI50 (A498; read-out: GI50) was 5.62 µM and the GI50 (A498; read-out: pGI50 (converted)) was 5.62 µM. The TGI (A498; read-out: pTGI (converted)) was 21.4 µM, the growth at 10 µM (T47D) was 102% and the growth at 10 µM [6] was 107%. For the same compound, the growth at 10 µM [7] was 73%, the growth at 10 µM (786-0 [8]) was 100% and the GI50 (NCI/ADR-RES) was 40.7 µM. For the same compound, the LC50 (NCI/ADR-RES) was > 44.7 µM, the TGI (NCI/ADR-RES; read-out: pTGI (converted)) was > 44.7 µM and the GI50 [15] was > 44.7 µM. The CC50 [15, 18] was > 44.7 µM, the TGI ([15]; read-out: pTGI (converted)) was > 44.7 µM and the GI50 (NCI-H322M) was > 44.7 µM. The LC50 (NCI-H322M) was > 44.7 µM, the TGI (NCI-H322M; read-out: pTGI (converted)) was > 44.7 µM and the GI50 [16] was > 44.7 µM. The CC50 [16, 18] was > 44.7 µM, the TGI ([16]; read-out: pTGI (converted)) was > 44.7 µM and the GI50 (SK-MEL-28) was > 44.7 µM. For the same compound, the LC50 (SK-MEL-28) was > 44.7 µM, the TGI (SK-MEL-28; read-out: pTGI (converted)) was > 44.7 µM and the GI50 [17] was > 44.7 µM. For the same compound, the LC50 (50% lethal concentration) [17] was > 44.7 µM, the TGI ([17]; read-out: pTGI (converted)) was > 44.7 µM and the growth at 10 µM [9] was 103%. For the same compound, the GI50 (SK-MEL-2) was > 44.7 µM, the LC50 (SK-MEL-2) was > 44.7 µM and the TGI (SK-MEL-2; read-out: pTGI (converted)) was > 44.7 µM. For the same compound, the growth at 10 µM [10] was 108%, the growth at 10 µM (NCI-H460) was 103% and the GI50 (SR) was > 44.7 µM. For the same compound, the LC50 (SR) was > 44.7 µM and the TGI (SR; read-out: pTGI (converted)) was > 44.7 µM.
